# Screening data deposited in PubChem BioAssay by several laboratories.
# This excerpt belongs to a sample that is enriched for hits.
# UPR XBP1 act – activators of adaptive XBP1 UPR arm, primary screen, cell-based, CHO-XBP1 luciferase reporter, luminescence, uHTS; IRE1-XBP1 UPR activation; percent of tunicamycin response, DMSO as zero; activation, % at 20 µM; AID 463104, 2010; hit rate 0.33% among 330,000;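 active = versus positive control, 20 µM dose yields 30% or more activation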;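 note: 100% = tunicamycin at 10 µg/mL and 0% = DMSO only wells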
#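 Material: CHO cell line with stable XBP1 luciferase reporter; schedule: 16-18 h cell attachment at 37 °C, then 6 h compound exposure; signal: glow luminescence from Steady-Glo reagent; medium: serum-containing F12 medium, 10% FBS; benchmarks: tunicamycin 10 µg/mL and vehicle-only wells; read-out: percent activation relative to tunicamycin reference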
# CHOP inhibitor – inhibitors of CHOP promoter induction, primary screen, cell-based, unfolded protein response, luciferase reporter. CHO-K1 CHOP-promoter luciferase, tunicamycin-induced, 15-18 h. hit rate 3.8% among 220,000. AID 2732, 2010. inhibition, % at 10 µM;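 active = compounds that reduced the stress-induced luciferase reporter signal by more than about 70% of percent inhibition, limit read from the data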;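 note: 0% = tunicamycin plus vehicle and 100% = wells without tunicamycin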
# Dynein transport – inhibitors of GR-EGFP nuclear translocation, primary screen, dynein cargo transport inhibitor project, imaging, high-content, 3617.4 mouse cells; test concentration mostly 20 µM; stimulated with dexamethasone, 1 µM; active compounds read low; z-score, hits read low; hit rate 0.47% among 220,000; AID 1381, 2008;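 active = plate z-score of nuclear minus cytoplasmic receptor signal below a set negative limit, without overly bright fluorescence or cell loss, cut at about -3.5 in these data, passing the limit was not always enough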;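 note: z-score of nuclear minus cytoplasmic ring GR-EGFP intensity difference per well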
#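 Buffer or medium: tet-free, stripped-serum medium; Also added: dexamethasone, 1.0 µM final; Technique: high-content fluorescence imaging after fixation; Times: 48 h induction, 1 h compound, 30 min dex at 37 °C; Read-out: per-cell GR-EGFP intensity, nucleus versus surrounding cytoplasmic ring, well-averaged.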
# Lmaj promast – Leishmania major promastigote growth inhibition, primary screen. Leishmania major promastigotes, resazurin fluorescence viability. inhibition, % at 10 µM. hit rate 9% among 200,000. AID 1063, 2008; in the data active = inhibition above about 50%;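 note: promastigotes grown with compound for 44 hours at 28 °C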
# T cruzi inh – inhibitors of intracellular T. cruzi growth, primary screen, luminescence, NIH3T3 host cells. T. cruzi beta-gal in NIH3T3, 90 h. inhibition, % (no concentration beside the values). hit rate 1.4% among 300,000. AID 1885, 2009;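 active = mean inhibition across valid replicates above about 55%, limit read from the data; inconclusive = mean below that limit but half or more replicates reach it; inactive = mean below it, under half of replicates reach it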;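 note: signal also drops with host cell toxicity which is not excluded here; 0% = plate median of DMSO wells and 100% = zero luminescence signal; higher percent means less beta-gal luminescence so fewer parasites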
#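 Read-out: Parasite load inhibition, % | Test system: Mouse NIH/3T3 fibroblasts infected with β-gal-expressing T. cruzi Tulahuen C4 | Amount: 5,000 cells/well | Medium: DMEM, 2% fetal bovine serum | Signal: GalScreen β-gal luminescence, detergent lysis, 60 min | Timing: 3 h attach, ≥90 h co-culture | Also added: Tulahuen C4 trypomastigotes, 5000/well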
# CHOP UPR activ – activators of apoptotic CHOP UPR arm, primary screen, cell-based, CHO-CHOP luciferase reporter, luminescence, uHTS. AID 449763, 2010. activation, % at 10 µM. UPR activation; percent of tunicamycin response over DMSO baseline. hit rate 0.34% among 330,000;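 active = at 10 µM dose, activation of 40% or more, normalized to positive control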;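 note: 100% = tunicamycin at 10 µg/mL and 0% = DMSO alone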
#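 Evaluation: % reporter activation, DMSO baseline versus tunicamycin full activation; System: CHO-CHOP luciferase reporter cell line; Input: 500 cells/well; Incubation: 6 h compound treatment, 37 °C; Measured by: Steady-Glo luciferase luminescence; Dosing: one dose, 10 µM in 0.5% DMSO; Buffer or medium: F12 medium, 10% FBS; Benchmarks: positive tunicamycin 10 µg/mL, negative DMSO alone.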
# The depositor's hits bear a star; ? = inconclusive; . = not tested or not shown.
SMILES,UPR XBP1 act,CHOP inhibitor,Dynein transport,Lmaj promast,T cruzi inh,CHOP UPR activ
Cc1ccc(-n2[nH]c(C)c(/C=N/c3ccccn3)c2=O)cc1,2,16,-0.31,-7,-12,2
O=C(COC(=O)[C@@H]1CC(O)CN1S(=O)(=O)c1ccc2c(c1)OCCO2)NCc1ccc(F)cc1 (some centres not stated),-2,6,0.071,-9,7,0
Cc1ccc(SCC(=O)NC(=O)NCCC(C)C)c(C)c1,-1,81*,0.27,4,2,-1
COc1ccc(N2CCN(S(=O)(=O)c3c(C)n(C)c(=O)n(C)c3=O)CC2)cc1,3,.,.,.,-5,2
O=C(CCNC(=O)c1ccccc1)NCCc1ccc(Cl)cc1,0,.,.,.,-2,1
O=C(c1cc(-c2ccccc2)on1)N1CCCCCC1,4,.,.,.,15,7
CCCSc1nsc(NC(=O)C(c2ccccc2)c2ccccc2)n1,0,93*,-0.14,10,26,-1
COc1ccc(NC(=O)c2ccc(-c3ccccc3)cc2)cc1NS(=O)(=O)c1ccc(F)cc1,2,58,-0.48,91*,34,4
CCC(NC(=O)c1ccccc1NC(=O)c1ccccc1)C(=O)O (configuration not stated),3,-6,-0.32,65*,0,-1
COc1ccc(CNc2nc3c(c(=O)n(Cc4ccc(Br)cc4)c(=O)n3C)n2C)cc1,-4,73*,-0.28,-3,-10,2
Cn1nc(C(=O)NCc2ccc(F)cc2)cc1C(=O)NCc1ccc(F)cc1,-2,.,.,.,.,0
C/C=C(/C)C(=O)O[C@@H]1[C@H](OC(C)=O)c2c(ccc3ccc(=O)oc23)OC1(C)C,-1,11,0.77,8,4,0
COc1cc(SC)ccc1C(=O)Nc1ncc(C)s1,-14,69,0.11,67*,13,-8
COC(=O)c1ccsc1NC(=O)CN1CCN(Cc2ccc3c(c2)OCO3)CC1,2,38,-0.62,8,36,-2
Cc1ccc(OCCCCCCN2CCNCC2)c(Br)c1,-2,.,.,.,33,3
Cc1ccc(C(=O)N/C(=C\c2cccs2)C(=O)N2CCOCC2)cc1C,-3,.,.,.,0,1
CC(NC(=O)COc1ccccc1-c1ccccc1)c1ccccc1 (configuration not stated),-1,77*,0.24,34,9,-2
O=[N+]([O-])c1ccc(C2Oc3ccccc3C3CC(c4ccccc4)=NN32)s1 (configuration not stated),.,32,-1,99*,.,.
COc1cc2c(cc1OC)C(COc1ccc([N+](=O)[O-])cc1)NCC2 (configuration not stated),-3,.,.,.,9,1
Oc1ccc(Br)cc1/C=N/n1cnc2ccccc21,6,74*,0.29,43,1,5
COc1ccc(OC)c(S(=O)(=O)Nc2cc(OC)c(Cl)cc2OC)c1,-3,43,-1.5,62*,-5,-2
COc1cccc(/C=N/NC(=O)CSCC(=O)Nc2ccccc2)c1O,0,46,-0.75,99*,-5,-1
Cc1c(C)n2c(SCC(=O)NCc3ccc4c(c3)OCO4)nnc2[nH]c1=O,-3,.,.,.,3,1
FC(F)(F)c1cnc(NNC(=S)Nc2ccc(Cl)cc2)c(Cl)c1,2,99*,-0.84,-8,-5,6
COc1cc(OC)c(NC(=O)CCCn2c(=O)oc3ccccc32)cc1Cl,3,13,-0.43,-1,2,-2
SMILES,UPR XBP1 act,CHOP inhibitor,Dynein transport,Lmaj promast,T cruzi inh,CHOP UPR activ
CCCCn1c(N)c(N(CC)C(=O)C(c2ccccc2)c2ccccc2)c(=O)[nH]c1=O,-1,-8,-1.4,-4,-10,1
CCOC(=O)c1c(-c2ccccc2Cl)csc1NC(=O)c1cc(S(=O)(=O)N2CCOCC2)ccc1C,-4,29,0.26,83*,46,1
CC(NC(=O)CSc1ncn[nH]1)c1ccc(Cl)cc1Cl (configuration not stated),4,.,.,.,-8,1
COc1ccc(/C=C/C(=O)N2CCN(c3ccccn3)CC2)c(OC)c1OC,-2,.,.,.,1,-1
Cc1ccc2c(c1)C1CN(C)CCC1N2C(=O)c1ccc(Cl)c(S(=O)(=O)N2CCOCC2)c1 (configuration not stated),4,4,-0.03,7,60*,-2
O=C(CSc1nnnn1-c1ccc2c(c1)OCCO2)Nc1nc2c(s1)CCCC2,-3,87*,-0.18,6,21,-2
CCCC[C@@H]1C=C(C(=O)O)[C@H](c2ccc(Br)cc2)N1S(=O)(=O)c1ccc(C)cc1,-1,.,.,.,.,2
CC(C)c1ccc(-n2cccc2/C=C2/C(=N)N3C=CSC3=NC2=O)cc1,6,27,1.1,98*,-21,7
Cc1cc(C)cc(NC(=O)/C=C/c2ccc([N+](=O)[O-])s2)c1,.,-21,0.86,82*,47,.
CCCc1cc(=O)[nH]c(SCC(=O)c2cc(C)n(CC(F)(F)F)c2C)n1,0,18,0.083,7,-9,-1
Cc1ccc(S(=O)(=O)N(C)C)cc1NC(=S)NC(=O)C12CC3CC(CC(C3)C1)C2,2,49,-0.53,-5,4,39
Cc1cc2cc(CCNC(=O)c3ccc(S(=O)(=O)N4CCOCC4)cc3)c(=O)[nH]c2cc1C,-2,71*,-0.044,3,7,-3
Cc1cc([N+](=O)[O-])nn1CCCC(=O)Nc1sc2c(c1C(N)=O)CCC(C)C2 (configuration not stated),1,28,-0.18,69*,1,5
CSc1ccc(CN2CCCCCC2)cc1,0,.,.,.,28,3
COc1ccc2[nH]c3c(c2c1)CCN1C(=O)N([C@@H](C)C(=O)NC2CCCCC2C)C(=O)[C@]31C (some centres not stated),-2,.,.,.,5,0
CC(C)CC(=O)Nc1cccc(NC(=O)c2ccccc2Cl)c1,-1,26,-0.51,59*,-3,0
Cc1ccccc1Nc1cc(C(=O)NCc2ccco2)c2ccccc2n1,-2,3,-0.46,76*,6,-1
O=C(CN1CCCCCCC1)N/N=C/c1ccccc1F,3,-10,0.28,52*,-31,2
COc1ccccc1-c1nc(S(=O)(=O)c2ccccc2)c(N2CCOCC2)o1,-4,.,.,.,-3,1
